Experimental data gathered from unrelated publications.
Target: Wee1-like protein kinase 2 (WEE2, Homo sapiens, UniProt P0C1S8)

CCCCN(CCCC)C(=O)CN1C[C@@H](c2cc(OC)c3c(c2)OCO3)[C@H](C(=O)O)[C@H]1CC(C)(C)CCC
remaining binding (cell-free assay, competition with immobilised ligand; 1 µM): 89.1%

Nc1ncc2c(n1)-c1c([nH]c3ccc(C#CC4CC4)cc13)CCCC2
remaining binding (binding, competition with immobilised ligand; 1 µM): 98%

O=C1CCc2cc(Nc3cc(OC4CCOCC4)c([N+](=O)[O-])cc3Cl)ccc2N1
remaining binding (cell-free assay, competition with immobilised ligand; 1 µM): 96%

CCN1CCN(Cc2ccc(C(=O)Nc3ccc(C)c(Oc4ccc5c(c4)CC(=O)N5)c3)cc2C(F)(F)F)CC1
remaining binding (binding, competition with immobilised ligand; 1 µM): 100%

O=C(c1ccc(Nc2ncc(Cl)c(-c3ccc(Cl)s3)n2)cc1)N1CCC(N2CCCC2)CC1
remaining binding (binding, competition with immobilised ligand; 1 µM): 8.4%

FC(F)(F)Oc1cccc(-c2cnc3ccc(-c4ccncc4)nn23)c1
remaining binding (binding, competition with immobilised ligand; 5 µM): 86%

O=C(NCC1CCOCC1)c1n[nH]cc1NC(=O)c1c(F)cccc1F
remaining binding (binding, competition with immobilised ligand; 1 µM): 100%

CNC(=O)c1ccc(Nc2ncc(C(F)(F)F)c(NCc3nccnc3N(C)S(C)(=O)=O)n2)cc1
remaining binding (cell-free assay, competition with immobilised ligand; 0.1 µM): 97%

CNC(=O)[C@@H]1CC[C@@H](n2c(-c3ccc4cnccc4c3)nc3ccc(C(=O)NCc4cccc(C(N)=O)c4)cc32)C1
remaining binding (binding, competition with immobilised ligand; 1 µM): 100%

CN(CCCC(F)(F)F)c1nccc(-c2cnn3ncccc23)n1
remaining binding (binding; 1 µM): 97%

FC(F)(F)c1ccc2c(c1)nc(-c1cccnc1)n2C1CC1
remaining binding (cell-free assay, competition with immobilised ligand; 1 µM): 100%

C[C@H]1CCN(c2nccc(-c3cnn4ncccc34)n2)C1
remaining binding (binding; 1 µM): 100%

NS(=O)(=O)c1cc(NC(=O)Cc2ccccc2)ccc1Oc1cccc(Cl)c1
remaining binding (cell-free assay, competition with immobilised ligand; 1 µM): 78%

c1cnn2ncc(-c3ccnc(N4CCC45COC5)n3)c2c1
remaining binding (binding; 1 µM): 76%

Cc1cnc(Nc2ccc(C(=O)N3CCC(N4CCCC4)CC3)cc2)nc1-c1cc2ccccc2s1
remaining binding (binding, competition with immobilised ligand; 1 µM): 15%

Cc1cnn2ncc(-c3ccnc(N(C)C)n3)c2c1
remaining binding (binding; 1 µM): 100%

O=C(NCCCN1CCOCC1)c1ccc(Nc2ncc(Cl)c(-c3ccc(Cl)s3)n2)cc1
remaining binding (binding, competition with immobilised ligand; 1 µM): 19%

CC1CCCN1c1nccc(-c2cnn3ncccc23)n1 (stereo not drawn)
remaining binding (binding; 1 µM): 100%

Cn1cc(Cl)c2c(Oc3c(F)cc(Nc4cc(Cl)nc(N)n4)cc3F)ccnc21
remaining binding (cell-free assay, competition with immobilised ligand; 0.1 µM): 93%

N[C@H]1CCN(c2nccc(-c3cnn4ncccc34)n2)C1
remaining binding (binding; 1 µM): 100%

C[C@@H](c1ccc(-n2cnc3c(N)ncnc32)cc1)N1CCc2nn(C)c(Cc3ccccc3)c2C1=O
remaining binding (binding, competition with immobilised ligand; 0.1 µM): 92%
